Laboratory results published in ChEMBL document CHEMBL1817577, “Pachastrissamine (jaspine B) and its stereoisomers inhibit sphingosine kinases and atypical protein kinase C” (Bioorg Med Chem, 2011).

Experiments:
[1] = biological target: T1, Protein kinase C epsilon type (Homo sapiens) (UniProt Q02156); assay: Inhibition of N-terminal GST-fused PKCepsilon (1-737) expressed in baculovirus expression system at 30 uM after 1 hr by off-chip mobility shift assay relative to control
T1 sequence (whole entry): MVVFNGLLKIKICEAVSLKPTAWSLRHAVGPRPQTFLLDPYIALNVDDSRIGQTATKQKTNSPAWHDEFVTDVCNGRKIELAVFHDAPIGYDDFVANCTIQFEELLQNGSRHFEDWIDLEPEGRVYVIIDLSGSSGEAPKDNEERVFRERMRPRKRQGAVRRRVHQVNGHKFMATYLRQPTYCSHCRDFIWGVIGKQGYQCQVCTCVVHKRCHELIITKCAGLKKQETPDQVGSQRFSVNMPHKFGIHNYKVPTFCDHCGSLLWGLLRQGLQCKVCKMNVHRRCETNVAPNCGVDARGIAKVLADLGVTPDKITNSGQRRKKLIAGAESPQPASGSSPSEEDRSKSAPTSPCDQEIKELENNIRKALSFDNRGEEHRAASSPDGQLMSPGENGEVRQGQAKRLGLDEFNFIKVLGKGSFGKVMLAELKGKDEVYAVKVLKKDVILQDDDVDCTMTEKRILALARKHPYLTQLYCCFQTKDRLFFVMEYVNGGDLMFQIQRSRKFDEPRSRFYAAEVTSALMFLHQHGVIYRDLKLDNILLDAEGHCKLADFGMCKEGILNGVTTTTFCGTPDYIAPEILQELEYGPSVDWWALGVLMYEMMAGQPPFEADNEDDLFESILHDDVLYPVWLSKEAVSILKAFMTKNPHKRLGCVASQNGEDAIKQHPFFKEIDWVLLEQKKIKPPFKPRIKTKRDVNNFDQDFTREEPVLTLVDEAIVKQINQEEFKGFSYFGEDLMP
In short: (§1)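 Lipid-activated reactions (phosphatidylserine 50 μg/mL, diacylglycerol 5 μg/mL), no CaCl2. Buffer is 20 mM HEPES pH 7.5, 0.01% Triton X-100, 2 mM DTT, with 1 μM N-FL PKCθ substrate peptide, 10 μM ATP and 5 mM MgCl2. Incubated 1 h at room temperature, n = 2. Product ratio P/(P+S) from electrophoretic peak heights, scaled between no-enzyme (100%) and no-inhibitor (0%) controls.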

[2] = biological target: Sphingosine kinase 1 (Homo sapiens) (UniProt Q9NYA1); assay: Inhibition of N-terminal GST-fused sphingosine kinase 1 (1-384) expressed in baculovirus expression system assessed as inhibition of sphingosine phosphorylation after 1 hr by off-chip mobility shift assay; design: concentration or dose not given beside the values; details: concentration not given here
Sequence of Sphingosine kinase 1 (Homo sapiens) (Q9NYA1 whole entry, the tested form may be a part): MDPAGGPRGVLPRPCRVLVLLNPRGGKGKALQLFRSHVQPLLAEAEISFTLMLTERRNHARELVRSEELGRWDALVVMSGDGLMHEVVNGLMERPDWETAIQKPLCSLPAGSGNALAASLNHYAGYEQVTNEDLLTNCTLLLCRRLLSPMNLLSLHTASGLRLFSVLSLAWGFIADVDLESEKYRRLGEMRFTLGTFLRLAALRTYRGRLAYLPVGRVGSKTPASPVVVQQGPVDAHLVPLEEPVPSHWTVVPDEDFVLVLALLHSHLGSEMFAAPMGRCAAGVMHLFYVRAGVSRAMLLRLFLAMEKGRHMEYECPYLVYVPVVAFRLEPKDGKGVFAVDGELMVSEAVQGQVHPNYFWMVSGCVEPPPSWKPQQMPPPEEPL
In short: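 GST-fusion enzyme purified on glutathione sepharose. Compound series in DMSO diluted fourfold into 20 mM HEPES pH 7.5, 0.01% Triton X-100, 2 mM DTT. Reaction: 1 μM sphingosine, 25 μM ATP, 5 mM MgCl2, 1 h at room temperature (n = 4). Substrate and product separated electrophoretically; P/(P+S) ratio against no-enzyme and no-inhibitor controls; IC50 from concentration series.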

[3] = biological target: Protein kinase C alpha type (Homo sapiens) (UniProt P17252); assay: Inhibition of N-terminal GST-fused PKCalpha (1-672) expressed in baculovirus expression system at 30 uM after 1 hr by off-chip mobility shift assay relative to control
In short: (§2)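 Enzymes purified by glutathione sepharose. DMSO compound stock diluted fourfold into 20 mM HEPES pH 7.5, 0.01% Triton X-100, 2 mM DTT, with phosphatidylserine (50 μg/mL), diacylglycerol (5 μg/mL) and 50 μM CaCl2. Reaction: 1 μM PKCθ substrate peptide (N-FL), 25 μM ATP, 5 mM MgCl2, 1 h at room temperature (n = 2). Read-out is electrophoretic P/(P+S) ratio, normalized to no-enzyme and no-inhibitor controls.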

[4] = biological target: Protein kinase C delta type (Homo sapiens) (UniProt Q05655); assay: Inhibition of N-terminal GST-fused PKCdelta (1-676) expressed in baculovirus expression system at 30 uM after 1 hr by off-chip mobility shift assay relative to control; in short: as §1
Sequence of Protein kinase C delta type (Homo sapiens) (Q05655 whole entry, looked up, the tested form may be a part): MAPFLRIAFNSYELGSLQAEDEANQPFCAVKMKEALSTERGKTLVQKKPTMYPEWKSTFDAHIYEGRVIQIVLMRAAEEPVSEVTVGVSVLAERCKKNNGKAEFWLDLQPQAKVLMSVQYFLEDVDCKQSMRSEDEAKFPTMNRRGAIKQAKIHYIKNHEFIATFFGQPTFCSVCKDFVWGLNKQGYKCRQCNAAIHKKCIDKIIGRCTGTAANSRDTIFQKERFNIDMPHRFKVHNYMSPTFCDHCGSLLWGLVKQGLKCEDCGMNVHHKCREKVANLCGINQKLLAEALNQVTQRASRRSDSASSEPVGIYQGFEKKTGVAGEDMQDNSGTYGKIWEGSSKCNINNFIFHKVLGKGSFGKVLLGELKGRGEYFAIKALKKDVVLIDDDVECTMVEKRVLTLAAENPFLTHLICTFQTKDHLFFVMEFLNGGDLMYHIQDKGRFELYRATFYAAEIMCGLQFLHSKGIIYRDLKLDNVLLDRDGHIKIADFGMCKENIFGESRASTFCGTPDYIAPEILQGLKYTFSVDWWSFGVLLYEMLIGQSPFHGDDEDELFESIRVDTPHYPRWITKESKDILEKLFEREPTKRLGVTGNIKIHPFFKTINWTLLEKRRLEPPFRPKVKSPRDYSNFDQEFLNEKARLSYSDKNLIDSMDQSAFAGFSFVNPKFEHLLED

[5] = biological target: Protein kinase C beta type (Homo sapiens) (UniProt P05771); assay: Inhibition of N-terminal GST-fused PKCbeta1 (1-671) expressed in baculovirus expression system at 30 uM after 1 hr by off-chip mobility shift assay relative to control; in short: as §2
Sequence of Protein kinase C beta type (Homo sapiens) (P05771 2-671 limits assumed): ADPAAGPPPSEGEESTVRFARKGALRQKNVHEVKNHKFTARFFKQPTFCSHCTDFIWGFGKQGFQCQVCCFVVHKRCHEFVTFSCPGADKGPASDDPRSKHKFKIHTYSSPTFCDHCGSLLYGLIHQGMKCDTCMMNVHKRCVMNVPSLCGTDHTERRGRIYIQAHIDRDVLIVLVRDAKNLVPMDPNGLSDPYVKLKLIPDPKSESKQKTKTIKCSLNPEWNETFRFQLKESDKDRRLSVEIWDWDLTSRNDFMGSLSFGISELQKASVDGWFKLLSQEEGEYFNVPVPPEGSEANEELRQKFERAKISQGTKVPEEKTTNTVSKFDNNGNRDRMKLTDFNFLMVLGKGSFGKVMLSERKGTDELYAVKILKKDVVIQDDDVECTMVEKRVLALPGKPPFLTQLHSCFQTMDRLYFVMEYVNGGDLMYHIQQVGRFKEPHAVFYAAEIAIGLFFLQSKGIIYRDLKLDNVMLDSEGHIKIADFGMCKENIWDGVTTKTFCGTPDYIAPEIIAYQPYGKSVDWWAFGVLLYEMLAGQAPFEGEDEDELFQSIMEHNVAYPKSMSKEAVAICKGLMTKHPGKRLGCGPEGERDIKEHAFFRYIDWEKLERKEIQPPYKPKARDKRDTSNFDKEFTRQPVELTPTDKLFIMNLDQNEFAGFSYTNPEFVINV

[6] = biological target: Protein kinase C iota type (Homo sapiens) (UniProt P41743); assay: Inhibition of N-terminal GST-fused PKClota (1-587) expressed in baculovirus expression system at 3 uM after 1 hr by off-chip mobility shift assay relative to control
Sequence of Protein kinase C iota type (Homo sapiens) (P41743 whole entry, looked up, the tested form may be a part): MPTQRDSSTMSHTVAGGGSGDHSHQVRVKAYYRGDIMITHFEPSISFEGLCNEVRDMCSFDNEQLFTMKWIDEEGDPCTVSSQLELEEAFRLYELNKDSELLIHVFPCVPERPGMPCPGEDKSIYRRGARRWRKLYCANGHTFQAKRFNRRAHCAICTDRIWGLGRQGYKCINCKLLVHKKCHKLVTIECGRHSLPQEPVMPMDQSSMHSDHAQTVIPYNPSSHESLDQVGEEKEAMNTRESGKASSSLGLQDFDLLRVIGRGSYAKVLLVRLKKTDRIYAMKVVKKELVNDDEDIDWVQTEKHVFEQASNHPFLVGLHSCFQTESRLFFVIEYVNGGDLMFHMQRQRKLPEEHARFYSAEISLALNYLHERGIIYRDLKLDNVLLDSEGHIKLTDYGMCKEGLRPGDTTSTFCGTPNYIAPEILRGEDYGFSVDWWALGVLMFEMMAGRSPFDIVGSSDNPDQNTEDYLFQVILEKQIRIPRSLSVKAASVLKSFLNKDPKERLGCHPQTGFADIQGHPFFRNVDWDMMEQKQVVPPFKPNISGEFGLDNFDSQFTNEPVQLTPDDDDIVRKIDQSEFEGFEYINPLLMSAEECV

[7] = biological target: T2, Protein kinase C zeta type (Homo sapiens) (UniProt Q05513); assay: Inhibition of N-terminal GST-fused PKCzeta (1-592) expressed in baculovirus expression system at 30 uM after 1 hr by off-chip mobility shift assay relative to control
T2 sequence (whole entry): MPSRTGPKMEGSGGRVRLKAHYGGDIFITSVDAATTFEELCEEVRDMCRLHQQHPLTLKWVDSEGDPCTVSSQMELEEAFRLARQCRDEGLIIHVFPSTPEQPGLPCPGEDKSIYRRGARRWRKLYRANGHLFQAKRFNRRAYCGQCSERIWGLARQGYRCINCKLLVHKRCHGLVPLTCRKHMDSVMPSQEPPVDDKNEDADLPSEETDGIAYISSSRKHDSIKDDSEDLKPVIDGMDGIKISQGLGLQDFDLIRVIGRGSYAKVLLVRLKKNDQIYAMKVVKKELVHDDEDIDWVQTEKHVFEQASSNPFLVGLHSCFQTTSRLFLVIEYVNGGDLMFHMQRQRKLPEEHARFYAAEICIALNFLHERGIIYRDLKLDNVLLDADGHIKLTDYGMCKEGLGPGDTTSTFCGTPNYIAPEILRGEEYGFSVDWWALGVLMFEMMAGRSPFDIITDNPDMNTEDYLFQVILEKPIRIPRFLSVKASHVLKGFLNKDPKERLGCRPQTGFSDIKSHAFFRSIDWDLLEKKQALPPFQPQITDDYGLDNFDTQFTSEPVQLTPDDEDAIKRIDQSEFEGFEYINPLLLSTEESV
In short: (§3)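 No lipid cofactors and no calcium. Reaction buffer is 20 mM HEPES pH 7.5, 0.01% Triton X-100, 2 mM DTT, with 1 μM PKCθ substrate peptide (N-FL), 5 μM ATP and 5 mM MgCl2. Incubated 1 h at room temperature (n = 2). Electrophoretic mobility shift read-out of P/(P+S); normalized to no-enzyme and no-inhibitor controls.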

[8] = biological target: Protein kinase C beta type (Homo sapiens) (UniProt P05771); assay: Inhibition of N-terminal GST-fused PKCbeta2 (1-673) expressed in baculovirus expression system at 30 uM after 1 hr by off-chip mobility shift assay relative to control
In short: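 Same buffer as the other conventional PKCs (20 mM HEPES pH 7.5, 0.01% Triton X-100, 2 mM DTT), with phosphatidylserine 50 μg/mL, diacylglycerol 5 μg/mL and 50 μM CaCl2. Reaction: 1 μM PKCθ substrate peptide (N-FL), 10 μM ATP, 5 mM MgCl2, 1 h at room temperature, duplicate. Substrate and product separated electrophoretically; inhibition from P/(P+S) versus no-enzyme and no-inhibitor controls.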

[9] = biological target: Protein kinase C gamma type (Homo sapiens) (UniProt P05129); assay: Inhibition of N-terminal GST-fused PKCgamma (1-697) expressed in baculovirus expression system at 30 uM after 1 hr by off-chip mobility shift assay relative to control; in short: as §2
[10] = biological target: T3, Sphingosine kinase 2 (Homo sapiens) (UniProt Q9NRA0); assay: Inhibition of N-terminal GST-fused sphingosine kinase 2 (1-618) expressed in baculovirus expression system assessed as inhibition of sphingosine phosphorylation after 1 hr by off-chip mobility shift assay; design: concentration or dose not given beside the values; details: concentration not given here
T3 sequence (whole entry): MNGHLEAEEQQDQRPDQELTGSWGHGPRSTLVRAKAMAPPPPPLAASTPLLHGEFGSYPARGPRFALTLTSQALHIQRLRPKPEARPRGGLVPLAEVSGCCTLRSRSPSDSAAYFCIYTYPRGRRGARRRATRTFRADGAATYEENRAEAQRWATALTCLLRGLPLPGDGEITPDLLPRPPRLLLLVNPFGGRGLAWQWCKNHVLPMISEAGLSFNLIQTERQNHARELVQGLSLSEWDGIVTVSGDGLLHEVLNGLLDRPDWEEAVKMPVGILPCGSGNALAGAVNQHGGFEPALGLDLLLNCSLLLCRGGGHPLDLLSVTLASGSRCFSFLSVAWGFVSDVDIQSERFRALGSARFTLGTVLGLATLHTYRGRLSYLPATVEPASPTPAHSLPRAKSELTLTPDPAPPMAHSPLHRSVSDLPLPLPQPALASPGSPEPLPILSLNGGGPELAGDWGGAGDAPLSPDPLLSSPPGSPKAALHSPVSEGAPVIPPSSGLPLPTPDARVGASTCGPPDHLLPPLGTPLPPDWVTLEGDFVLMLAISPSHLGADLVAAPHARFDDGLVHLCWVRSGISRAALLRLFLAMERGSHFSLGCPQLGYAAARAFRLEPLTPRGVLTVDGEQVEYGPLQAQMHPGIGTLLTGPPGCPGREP
In short: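 Glutathione-sepharose-purified GST fusion tested over a concentration series (DMSO stock diluted fourfold in 20 mM HEPES pH 7.5, 0.01% Triton X-100, 2 mM DTT). Reaction: 1 μM sphingosine, 600 μM ATP, 5 mM MgCl2, 1 h at room temperature, n = 4. Electrophoretic P/(P+S) read-out normalized to controls; IC50 fitted.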

[11] = biological target: Protein kinase C theta type (Homo sapiens) (UniProt Q04759); assay: Inhibition of N-terminal GST-fused PKCtheta (1-706) expressed in baculovirus expression system at 30 uM after 1 hr by off-chip mobility shift assay relative to control
Sequence of Protein kinase C theta type (Homo sapiens) (Q04759 whole entry, looked up, the tested form may be a part): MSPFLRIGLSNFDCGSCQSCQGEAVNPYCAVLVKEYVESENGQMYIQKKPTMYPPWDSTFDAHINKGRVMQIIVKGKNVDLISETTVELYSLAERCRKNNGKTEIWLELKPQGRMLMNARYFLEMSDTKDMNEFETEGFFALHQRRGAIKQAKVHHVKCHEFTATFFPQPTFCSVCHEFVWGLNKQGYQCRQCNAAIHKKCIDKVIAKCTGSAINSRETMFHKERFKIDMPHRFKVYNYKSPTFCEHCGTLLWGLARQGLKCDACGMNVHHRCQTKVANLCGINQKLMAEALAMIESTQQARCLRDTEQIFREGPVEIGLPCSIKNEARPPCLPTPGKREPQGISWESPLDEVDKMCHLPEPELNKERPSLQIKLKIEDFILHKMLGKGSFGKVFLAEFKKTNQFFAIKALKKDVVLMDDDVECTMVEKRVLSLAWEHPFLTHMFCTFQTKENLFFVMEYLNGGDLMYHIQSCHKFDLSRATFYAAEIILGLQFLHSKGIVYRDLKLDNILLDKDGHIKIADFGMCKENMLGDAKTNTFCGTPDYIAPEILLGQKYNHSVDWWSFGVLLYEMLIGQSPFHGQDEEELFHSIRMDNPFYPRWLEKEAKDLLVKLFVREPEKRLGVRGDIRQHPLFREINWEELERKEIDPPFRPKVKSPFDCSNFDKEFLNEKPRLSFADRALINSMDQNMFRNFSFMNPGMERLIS
In short: (§4)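 Buffer is HEPES pH 7.5 (20 mM), 0.01% Triton X-100, 2 mM DTT, with phosphatidylserine (50 μg/mL) and diacylglycerol (5 μg/mL) but no CaCl2. Reaction: 1 μM PKCθ substrate (N-FL), 25 μM ATP, 5 mM MgCl2, 1 h at room temperature, n = 2. Read-out is electrophoretic separation, P/(P+S) ratio, controls as 0% and 100% inhibition.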

[12] = biological target: T2, Protein kinase C zeta type (Homo sapiens); assay: Inhibition of N-terminal GST-fused PKCzeta (1-592) expressed in baculovirus expression system at 3 uM after 1 hr by off-chip mobility shift assay relative to control; in short: as §3
[13] = biological target: Protein kinase C iota type (Homo sapiens) (UniProt P41743); assay: Inhibition of N-terminal GST-fused PKClota (1-587) expressed in baculovirus expression system at 30 uM after 1 hr by off-chip mobility shift assay relative to control
[14] = biological target: Protein kinase C eta type (Homo sapiens) (UniProt P24723); assay: Inhibition of N-terminal GST-fused PKCeta (1-683) expressed in baculovirus expression system at 30 uM after 1 hr by off-chip mobility shift assay relative to control; in short: as §4

| Compound | inhibition [1] [%] | inhibition [2] [%] | inhibition [3] [%] | inhibition [4] [%] | inhibition [5] [%] | inhibition [6] [%] | inhibition [7] [%] | inhibition [8] [%] | inhibition [9] [%] | inhibition [10] [%] | inhibition [11] [%] | inhibition [12] [%] | inhibition [13] [%] | inhibition [14] [%] |
| --- | --- | --- | --- | --- | --- | --- | --- | --- | --- | --- | --- | --- | --- | --- |
| CCCCCCCCCCCCCC[C@@H]1OC[C@@H](N)[C@@H]1O | 29.2 | 0.94 | 33.1 | 67.5 | 45.1 | 50 | 99.8 | 22.9 | 48.5 | 0.48 | 37.1 | 50 | 94.8 | 47 |
| CCCCCCCCCCCCC/C=C/[C@@H](O)[C@H](CO)N(C)C | 40.4 | 50 | 35 | 83.9 | 68.5 | – | 99.1 | 44.3 | 49.2 | 50 | 47.1 | – | 100 | 43.8 |
| CCCCCCCCCCCCCC[C@@H]1OC[C@H](N)[C@H]1O | – | 50 | – | – | – | – | – | – | – | 50 | – | – | – | – |
| CCCCCCCCCCCCCC[C@H]1OC[C@H](N)[C@@H]1O | – | 50 | – | – | – | – | – | – | – | 50 | – | – | – | – |
| CCCCCCCCCCCCCC[C@H]1OC[C@@H](N)[C@H]1O | – | 50 | – | – | – | – | – | – | – | 50 | – | – | – | – |
| CCCCCCCCCCCCCC[C@H]1OC[C@@H](N)[C@@H]1O | 26.3 | 0.59 | 34 | 96.2 | 79.2 | 50 | 99.5 | 43.9 | 47.6 | 1.8 | 51.2 | 50 | 99.9 | 55.4 |
| CCCCCCCCCCCCCC[C@@H]1OC[C@@H](N)[C@H]1O | – | 50 | – | – | – | – | – | – | – | 50 | – | – | – | – |
| CCCCCCCCCCCCCC[C@@H]1OC[C@H](N)[C@@H]1O | 37.4 | 4.6 | 32.7 | 69.6 | 48.5 | 50 | 100 | 27.9 | 48.6 | 6.6 | 39.8 | 50 | 98.5 | 56.6 |
| CCCCCCCCCCCCCC[C@H]1OC[C@H](N)[C@H]1O | – | 50 | – | – | – | – | – | – | – | 50 | – | – | – | – |
